This note sets out measurements from PubChem BioAssay AID652163 (Broad Institute, 2013).

Hit rate of the full screen: of about 360,000 compounds, about 500 (0.14%) were called active. Shown is part of a subset that was picked to be rich in actives. Unmarked numbers belong to inactive results.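 How the source made its calls: active means mean inhibition of at least 70% across replicates, with every replicate also reaching that level; inconclusive means mean inhibition reaches 70% but some replicates fall short; inactive means mean inhibition below 70%.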

Protein S100-A4 (Homo sapiens), sequence (P26447 whole entry, looked up): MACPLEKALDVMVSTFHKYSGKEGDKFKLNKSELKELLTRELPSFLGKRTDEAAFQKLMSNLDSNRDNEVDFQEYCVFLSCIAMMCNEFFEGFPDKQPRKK

For this assay, the target named is Protein S100-A4 (Homo sapiens) (UniProt P26447). Description: inhibitors of S100A4-myosin IIA peptide binding, primary screen, biochemical, fluorescence polarization, TAMRA-MyoIIA peptide (AID 652163). The settings on record: at 10.7 µM, stronger effect = higher value. The gist of the method:
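Test system – S100A4 monomer (human) · Compound – single-point compound testing · Schedule – 5 min incubation before reading · Probe or stimulus – TAMRA-labelled myosin IIA heavy-chain peptide probe, 5 nM · Benchmarks – neutral control DMSO, positive control TFP · Medium – Calcium-containing HEPES buffer, pH 7.2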
Background: In fluorescence polarisation assays a small probe gives low polarisation when free and higher when bound to something large.
As usually defined, the inhibition is the relative decrease from the control value, in per cent. `O=C(C[C@H]1C=C[C@H](NC(=O)CN2CCOCC2)[C@@H](CO)O1)NCc1cccc(F)c1`: the inhibition is 2.82%.

For the compound `Nc1ncnc2c1ncn2C1OC(CO)CC1O` (configuration not stated), the inhibition is 0.763%.

With `C[C@H]1CN([C@@H](C)CO)C(=O)Cc2cc(NS(=O)(=O)c3cn(C)cn3)ccc2O[C@@H]1CN(C)C(=O)Nc1ccc2c(c1)OCO2`, the inhibition was 1.37%.

On to `CN1c2ccc(-c3ccccc3)cc2[C@@H]2[C@@H](CCN2C(=O)c2ccncc2)[C@@H]1CO`, for which the inhibition was 0.924%.

Consider `COC(=O)c1cc2c(c3c4ccccc4n(S(=O)(=O)c4cccc(C)c4)c13)C(=O)N(Cc1ccccc1)C2`, for which the inhibition was -0.199%.

Regarding `CO[C@H]1CN(C)C(=O)c2cc(NC(=O)C3CC3)ccc2OC[C@H](C)N(C(=O)CN(C)C)C[C@H]1C`, the inhibition is 99.6% (active).

For `COc1cccc(NC(=O)c2ccc3c(SCC(=O)O)c4c(nc3c2)CCCC4)c1`, the inhibition is 6.49%.

As to `Cc1ccc(S(=O)(=O)N[C@@H]2CC[C@@H](CCn3cc(C4CC4)nn3)O[C@@H]2CO)cc1`, the inhibition was 1.11%.

With `C[C@@H]1CCCCO[C@@H](CN(C)C(=O)Cc2ccccc2)[C@H](C)CN([C@@H](C)CO)C(=O)c2cc(NC(=O)Nc3ccc4c(c3)OCO4)ccc2O1`, the inhibition was 121% (active).

On to `O=C(Nc1ccc(F)cc1)N1C[C@H]2[C@@H](c3ccccc31)[C@@H](CO)N2Cc1cocn1`, for which the inhibition was -2.03%.

As to `Cc1noc(C)c1S(=O)(=O)Nc1ccc2c(c1)C(=O)N([C@@H](C)CO)C[C@@H](C)[C@@H](CN(C)S(=O)(=O)c1ccccc1)OCCCC[C@H](C)O2`, the inhibition was -42.8%.

As to `O=C(C[C@H]1C[C@H]2c3cc(NC(=O)Nc4ccccc4)ccc3O[C@H]2[C@H](CO)O1)NC1CCCC1`, the inhibition was -3.39%.

Turning to `CO[C@@H]1CN(C)C(=O)c2cc(NC(=O)C3CC3)ccc2OC[C@H](C)N(C(=O)CN(C)C)C[C@H]1C`, the inhibition is -3.57%.

On to `CCCNC(=O)N1CC(=O)N2[C@H](CO)[C@@H](c3ccc(-c4ccc(F)cc4)cc3)[C@H]2C1`, for which the inhibition was 120% (active).

For `COc1ccc2c(c1)C=CC1(O2)N(CCO)c2ccccc2C1(C)C` (configuration not stated), the inhibition is 97.1% (active).

`N[C@@H]1CC[C@H](CCn2cc(C3CC3)nn2)O[C@@H]1CO`: the inhibition was 5.57%.

Consider `COc1ccc2c3c([nH]c2c1)[C@H](CO)N(C(=O)Nc1cccc(F)c1)CC31CCN(S(=O)(=O)c2ccccc2)CC1`, for which the inhibition was -4.14%.

Consider `CC=Cc1ccc2n(c1=O)C[C@H]1[C@H](CO)[C@@H](C(=O)NCCc3cn(C)cn3)[C@@H]2N1C(=O)CC` (mixture of isomers), for which the inhibition is -3.21%.

In the case of `O=C([C@@H]1[C@@H](CO)[C@@H]2Cn3c(ccc(-c4ccccc4F)c3=O)[C@H]1N2C(=O)C1CCC1)N1CCCCC1`, the inhibition was 3.88%.

On to `O=C(C[C@H]1C=C[C@H](NC(=O)NC2CCCCC2)[C@H](CO)O1)NCc1ccccc1`, for which the inhibition was 11.3%.

Take `C[C@@H]1CN([C@@H](C)CO)C(=O)Cc2cc(NS(C)(=O)=O)ccc2O[C@@H]1CN(C)Cc1ccc2c(c1)OCO2`: the inhibition was -41.9%.

Regarding `CCCNC(=O)Nc1ccc2c(c1)OC[C@H](C)N(C(=O)C1CCC1)C[C@H](C)[C@@H](OC)CN(C)C2=O`, the inhibition is -7.21%.

On to `C[C@@H]1CN([C@@H](C)CO)C(=O)c2cc(NS(=O)(=O)c3cn(C)cn3)ccc2O[C@@H]1CN(C)C(=O)NC1CCCCC1`, for which the inhibition is 12.5%.

On to `C/C=C/c1ccccc1[C@@H]1[C@@H](CO)N(S(=O)(=O)c2cccc(F)c2)[C@H]1C#N`, for which the inhibition is 15.1%.

With `C[C@@H]1CN([C@@H](C)CO)C(=O)c2cccc(NC(=O)Nc3ccc(F)cc3)c2O[C@@H]1CN(C)Cc1ccc(C(=O)O)cc1`, the inhibition was 16.9%.

For the compound `CO[C@H]1CN(C)C(=O)c2ccc(NC(=O)Nc3ccc4c(c3)OCO4)cc2OC[C@H](C)NC[C@H]1C`, the inhibition was 6.05%.

On to `O=C(C[C@@H]1CC[C@@H]2[C@H](COC[C@H](O)CN2C(=O)c2ccc3c(c2)OCO3)O1)NC1CCCC1`, for which the inhibition was 6.17%.

Turning to `C[C@H]1CCCCO[C@@H](CN(C)C(=O)C2CCCCC2)[C@@H](C)CN([C@@H](C)CO)C(=O)c2cc(NS(=O)(=O)c3cccs3)ccc2O1`, the inhibition is -3.65%.

As for `O=C(C[C@@H]1CC[C@H]2[C@@H](COC[C@H](O)CN2S(=O)(=O)c2ccc(F)cc2)O1)N[C@H]1CCN(Cc2ccccc2)C1`, the inhibition was 2.74%.

Regarding `C[C@H]1CCCCO[C@H](CN(C)S(C)(=O)=O)[C@@H](C)CN([C@@H](C)CO)C(=O)c2cc(NC(=O)C3CCCCC3)ccc2O1`, the inhibition was 3.69%.

As for `COc1cccc(-c2ccc3n(c2=O)C[C@H]2[C@H](CO)[C@@H](C(=O)NC4CCCC4)[C@@H]3N2C)c1`, the inhibition is 6.59%.

Take `C[C@@H]1CN([C@@H](C)CO)C(=O)c2cc(NS(C)(=O)=O)ccc2O[C@@H]1CN(C)C(=O)Nc1ccccc1`: the inhibition was -7.83%.

`CCCN1[C@H](C(=O)N2CCCCC2)[C@@H](CO)[C@@H]2Cn3c(ccc(-c4ccccc4F)c3=O)[C@@H]21`: the inhibition was 89.8% (active).

For `O=C(C[C@@H]1C=C[C@@H](NS(=O)(=O)c2ccccc2)[C@H](CO)O1)N1CCN(c2ccccc2)CC1`, the inhibition is 8.62%.

Turning to `C=C[C@H](OC)[C@@H](O)c1ccc(OC)c(O)c1`, the inhibition is -5.17%.

As to `COc1ccc(CN(C)C[C@H]2Oc3c(NC(=O)Nc4ccccc4)cccc3C(=O)N([C@@H](C)CO)C[C@@H]2C)cc1`, the inhibition is 91.2% (active).

In the case of `COCC(=O)N1CC(=O)N2[C@H](CO)[C@@H](c3ccc(C#CC4CCCCC4)cc3)[C@@H]2C1`, the inhibition is -8.44%.
